Experimental data as given in ChEMBL document CHEMBL1781932 (J Med Chem, 2011).
Converted amounts (≈) assume the structure as drawn.

Assays:
Format in all cases: functional
Staphylococcus aureus [1] = experiment: Antimicrobial activity against tetracycline-susceptible Staphylococcus aureus isolate 101 by CLSI dilution method
Staphylococcus aureus [2] = experiment: Antimicrobial activity against methicillin-, tetracycline-resistant Staphylococcus aureus isolate 161 harboring tetM gene by CLSI dilution method
Staphylococcus aureus [3] = experiment: Antimicrobial activity against tetracycline-resistant Staphylococcus aureus isolate 158 harboring tetK gene by CLSI dilution method
Enterococcus faecalis [4] = experiment: Antimicrobial activity against tetracycline-susceptible Enterococcus faecalis isolate 103 by CLSI dilution method
Method in brief: (§1)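 Broth microdilution per CLSI in fresh cation-adjusted Mueller Hinton broth, kept at 4 °C before testing, with defibrinated horse blood added as appropriate. Strains were from ATCC. MIC in µg/mL. Runs were accepted when comparator antibiotics against ATCC quality-control strains fell within recommended ranges.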

Enterococcus faecalis [5] = experiment: Antimicrobial activity against tetracycline-resistant Enterococcus faecalis isolate 159 harboring […] gene by CLSI dilution method
Streptococcus pneumoniae [6] = experiment: Antimicrobial activity against tetracycline-susceptible Streptococcus pneumoniae isolate 106 by CLSI dilution method; method in brief: as §1
Streptococcus pneumoniae [7] = experiment: Antimicrobial activity against tetracycline-resistant Streptococcus pneumoniae isolate 160 harboring tetM gene by CLSI dilution method
Escherichia coli [8] = experiment: Antimicrobial activity against tetracycline-susceptible Escherichia coli isolate 107 by CLSI dilution method; method in brief: as §1
Escherichia coli [9] = experiment: Antimicrobial activity against tetracycline-resistant Escherichia coli isolate 155 harboring tetA gene by CLSI dilution method
Acinetobacter baumannii = experiment: Antimicrobial activity against tetracycline-susceptible Acinetobacter baumannii isolate 110 by CLSI dilution method; method in brief: as §1
Pseudomonas aeruginosa = experiment: Antimicrobial activity against tetracycline-susceptible Pseudomonas aeruginosa isolate 111 by CLSI dilution method; method in brief: as §1
Enterobacter cloacae = experiment: Antimicrobial activity against tetracycline-susceptible Enterobacter cloacae isolate 108 by CLSI dilution method; method in brief: as §1
Klebsiella pneumoniae [10] = experiment: Antimicrobial activity against tetracycline-susceptible Klebsiella pneumoniae isolate 109 by CLSI dilution method; method in brief: as §1
Klebsiella pneumoniae [11] = experiment: Antimicrobial activity against tetracycline-resistant Klebsiella pneumoniae isolate 153 harboring tetA gene by CLSI dilution method

Structure (SMILES)	MIC (Staphylococcus aureus [1])	MIC (Staphylococcus aureus [2])	MIC (Staphylococcus aureus [3])	MIC (Enterococcus faecalis [4])	MIC (Enterococcus faecalis [5])	MIC (Streptococcus pneumoniae [6])	MIC (Streptococcus pneumoniae [7])	MIC (Escherichia coli [8])	MIC (Escherichia coli [9])	MIC (Acinetobacter baumannii)	MIC (Pseudomonas aeruginosa)	MIC (Enterobacter cloacae)	MIC (Klebsiella pneumoniae [10])	MIC (Klebsiella pneumoniae [11])
COC1CN(Cc2ccc3cc4c(c(O)c3c2)C(=O)C2=C(O)[C@]3(O)C(=O)C(C(N)=O)=C(O)[C@@H](N(C)C)[C@@H]3C[C@@H]2C4)C1	1 µg/mL (≈ 1.77 µM)	4 µg/mL (≈ 7.1 µM)	0.5 µg/mL (≈ 0.887 µM)	1 µg/mL (≈ 1.77 µM)	8 µg/mL (≈ 14.2 µM)	0.0625 µg/mL (≈ 0.111 µM)	0.5 µg/mL (≈ 0.887 µM)	2 µg/mL (≈ 3.55 µM)	16 µg/mL (≈ 28.4 µM)	2 µg/mL (≈ 3.55 µM)	> 32 µg/mL	8 µg/mL (≈ 14.2 µM)	4 µg/mL (≈ 7.1 µM)	16 µg/mL (≈ 28.4 µM)
CC(=O)NC1CN(Cc2ccc3cc4c(c(O)c3c2)C(=O)C2=C(O)[C@]3(O)C(=O)C(C(N)=O)=C(O)[C@@H](N(C)C)[C@@H]3C[C@@H]2C4)C1	2 µg/mL (≈ 3.39 µM)	8 µg/mL (≈ 13.5 µM)	2 µg/mL (≈ 3.39 µM)	2 µg/mL (≈ 3.39 µM)	16 µg/mL (≈ 27.1 µM)	0.25 µg/mL (≈ 0.423 µM)	2 µg/mL (≈ 3.39 µM)	4 µg/mL (≈ 6.77 µM)	16 µg/mL (≈ 27.1 µM)	16 µg/mL (≈ 27.1 µM)	> 32 µg/mL	8 µg/mL (≈ 13.5 µM)	16 µg/mL (≈ 27.1 µM)	16 µg/mL (≈ 27.1 µM)
CN(C)[C@@H]1C(O)=C(C(N)=O)C(=O)[C@@]2(O)C(O)=C3C(=O)c4c(cc5ccc(CN6CC(F)(F)C6)cc5c4O)C[C@H]3C[C@@H]12	1 µg/mL (≈ 1.76 µM)	1 µg/mL (≈ 1.76 µM)	1 µg/mL (≈ 1.76 µM)	1 µg/mL (≈ 1.76 µM)	1 µg/mL (≈ 1.76 µM)	2 µg/mL (≈ 3.51 µM)	4 µg/mL (≈ 7.02 µM)	> 32 µg/mL	> 32 µg/mL	> 32 µg/mL	> 32 µg/mL	> 32 µg/mL	> 32 µg/mL	> 32 µg/mL
CN(C)[C@@H]1C(O)=C(C(N)=O)C(=O)[C@@]2(O)C(O)=C3C(=O)c4c(cc5ccc(CN(C)S(C)(=O)=O)cc5c4O)C[C@H]3C[C@@H]12	2 µg/mL (≈ 3.42 µM)	2 µg/mL (≈ 3.42 µM)	2 µg/mL (≈ 3.42 µM)	2 µg/mL (≈ 3.42 µM)	2 µg/mL (≈ 3.42 µM)	1 µg/mL (≈ 1.71 µM)	4 µg/mL (≈ 6.83 µM)	> 32 µg/mL	> 32 µg/mL	> 32 µg/mL	> 32 µg/mL	> 32 µg/mL	> 32 µg/mL	> 32 µg/mL
COCCNCc1ccc2c(N(C)C)c3c(c(O)c2c1)C(=O)C1=C(O)[C@]2(O)C(=O)C(C(N)=O)=C(O)[C@@H](N(C)C)[C@@H]2C[C@@H]1C3	0.5 µg/mL (≈ 0.841 µM)	8 µg/mL (≈ 13.5 µM)	0.5 µg/mL (≈ 0.841 µM)	1 µg/mL (≈ 1.68 µM)	8 µg/mL (≈ 13.5 µM)	0.0625 µg/mL (≈ 0.105 µM)	1 µg/mL (≈ 1.68 µM)	4 µg/mL (≈ 6.73 µM)	32 µg/mL (≈ 53.8 µM)	2 µg/mL (≈ 3.36 µM)	> 32 µg/mL	16 µg/mL (≈ 26.9 µM)	16 µg/mL (≈ 26.9 µM)	32 µg/mL (≈ 53.8 µM)
CN(C)[C@@H]1C(O)=C(C(N)=O)C(=O)[C@@]2(O)C(O)=C3C(=O)c4c(cc5ccc(F)cc5c4O)C[C@H]3C[C@@H]12	0.5 µg/mL (≈ 1.04 µM)	0.5 µg/mL (≈ 1.04 µM)	0.25 µg/mL (≈ 0.518 µM)	0.25 µg/mL (≈ 0.518 µM)	0.5 µg/mL (≈ 1.04 µM)	2 µg/mL (≈ 4.15 µM)	8 µg/mL (≈ 16.6 µM)	16 µg/mL (≈ 33.2 µM)	> 32 µg/mL	4 µg/mL (≈ 8.29 µM)	> 32 µg/mL	> 32 µg/mL	> 32 µg/mL	> 32 µg/mL
CN(C)[C@@H]1C(O)=C(C(N)=O)C(=O)[C@@]2(O)C(O)=C3C(=O)c4c(c(Cl)c5ccc(F)cc5c4O)C[C@H]3C[C@@H]12	2 µg/mL (≈ 3.87 µM)	2 µg/mL (≈ 3.87 µM)	2 µg/mL (≈ 3.87 µM)	2 µg/mL (≈ 3.87 µM)	2 µg/mL (≈ 3.87 µM)	> 32 µg/mL	> 32 µg/mL	> 32 µg/mL	> 32 µg/mL	> 32 µg/mL	> 32 µg/mL	> 32 µg/mL	> 32 µg/mL	> 32 µg/mL
CN(C)[C@@H]1C(O)=C(C(N)=O)C(=O)[C@@]2(O)C(O)=C3C(=O)c4c(cc5c(CNC6CC6)cccc5c4O)C[C@H]3C[C@@H]12	2 µg/mL (≈ 3.75 µM)	16 µg/mL (≈ 30 µM)	1 µg/mL (≈ 1.87 µM)	4 µg/mL (≈ 7.5 µM)	16 µg/mL (≈ 30 µM)	0.5 µg/mL (≈ 0.937 µM)	4 µg/mL (≈ 7.5 µM)	16 µg/mL (≈ 30 µM)	> 32 µg/mL	4 µg/mL (≈ 7.5 µM)	> 32 µg/mL	> 32 µg/mL	32 µg/mL (≈ 60 µM)	> 32 µg/mL
CNc1cccc2c(O)c3c(cc12)C[C@H]1C[C@H]2[C@H](N(C)C)C(O)=C(C(N)=O)C(=O)[C@@]2(O)C(O)=C1C3=O	2 µg/mL (≈ 4.05 µM)	4 µg/mL (≈ 8.11 µM)	2 µg/mL (≈ 4.05 µM)	4 µg/mL (≈ 8.11 µM)	4 µg/mL (≈ 8.11 µM)	4 µg/mL (≈ 8.11 µM)	16 µg/mL (≈ 32.4 µM)	> 32 µg/mL	> 32 µg/mL	32 µg/mL (≈ 64.8 µM)	> 32 µg/mL	> 32 µg/mL	> 32 µg/mL	> 32 µg/mL
CN(C)c1ccc2c(O)c3c(cc2c1)C[C@H]1C[C@H]2[C@H](N(C)C)C(O)=C(C(N)=O)C(=O)[C@@]2(O)C(O)=C1C3=O	2 µg/mL (≈ 3.94 µM)	4 µg/mL (≈ 7.88 µM)	2 µg/mL (≈ 3.94 µM)	4 µg/mL (≈ 7.88 µM)	4 µg/mL (≈ 7.88 µM)	16 µg/mL (≈ 31.5 µM)	32 µg/mL (≈ 63 µM)	> 32 µg/mL	> 32 µg/mL	> 32 µg/mL	> 32 µg/mL	> 32 µg/mL	> 32 µg/mL	> 32 µg/mL
CN(C)[C@@H]1C(O)=C(C(N)=O)C(=O)[C@@]2(O)C(O)=C3C(=O)c4c(c(OCC(O)CO)c5ccc(CN6CCC6)cc5c4O)C[C@H]3C[C@@H]12 (some centres undefined)	> 32 µg/mL	> 32 µg/mL	> 32 µg/mL	32 µg/mL (≈ 51.3 µM)	> 32 µg/mL	4 µg/mL (≈ 6.41 µM)	16 µg/mL (≈ 25.7 µM)	> 32 µg/mL	> 32 µg/mL	> 32 µg/mL	> 32 µg/mL	> 32 µg/mL	> 32 µg/mL	> 32 µg/mL
CNc1c2c(c(O)c3cc(CN4CCC4)ccc13)C(=O)C1=C(O)[C@]3(O)C(=O)C(C(N)=O)=C(O)[C@@H](N(C)C)[C@@H]3C[C@@H]1C2	2 µg/mL (≈ 3.55 µM)	8 µg/mL (≈ 14.2 µM)	2 µg/mL (≈ 3.55 µM)	4 µg/mL (≈ 7.11 µM)	8 µg/mL (≈ 14.2 µM)	0.25 µg/mL (≈ 0.444 µM)	1 µg/mL (≈ 1.78 µM)	4 µg/mL (≈ 7.11 µM)	> 32 µg/mL	> 32 µg/mL	> 32 µg/mL	32 µg/mL (≈ 56.9 µM)	32 µg/mL (≈ 56.9 µM)	> 32 µg/mL
CN(C)[C@@H]1C(O)=C(C(N)=O)C(=O)[C@@]2(O)C(O)=C3C(=O)c4c(cc5ccc(-c6ccccc6)cc5c4O)C[C@H]3C[C@@H]12	2 µg/mL (≈ 3.7 µM)	8 µg/mL (≈ 14.8 µM)	4 µg/mL (≈ 7.4 µM)	2 µg/mL (≈ 3.7 µM)	0.5 µg/mL (≈ 0.925 µM)	> 32 µg/mL	> 32 µg/mL	> 32 µg/mL	> 32 µg/mL	> 32 µg/mL	> 32 µg/mL	> 32 µg/mL	> 32 µg/mL	> 32 µg/mL
CN(C)c1ccc(-c2ccc3cc4c(c(O)c3c2)C(=O)C2=C(O)[C@]3(O)C(=O)C(C(N)=O)=C(O)[C@@H](N(C)C)[C@@H]3C[C@@H]2C4)cc1	> 32 µg/mL	> 32 µg/mL	16 µg/mL (≈ 27.4 µM)	> 32 µg/mL	16 µg/mL (≈ 27.4 µM)	> 32 µg/mL	> 32 µg/mL	> 32 µg/mL	> 32 µg/mL	> 32 µg/mL	> 32 µg/mL	> 32 µg/mL	> 32 µg/mL	> 32 µg/mL
CCCNCc1ccc2cc3c(c(O)c2c1)C(=O)C1=C(O)[C@]2(O)C(=O)C(C(N)=O)=C(O)[C@@H](N(C)C)[C@@H]2C[C@@H]1C3	0.5 µg/mL (≈ 0.934 µM)	2 µg/mL (≈ 3.73 µM)	0.25 µg/mL (≈ 0.467 µM)	0.5 µg/mL (≈ 0.934 µM)	4 µg/mL (≈ 7.47 µM)	0.0156 µg/mL (≈ 0.0291 µM)	0.25 µg/mL (≈ 0.467 µM)	1 µg/mL (≈ 1.87 µM)	4 µg/mL (≈ 7.47 µM)	1 µg/mL (≈ 1.87 µM)	32 µg/mL (≈ 59.7 µM)	2 µg/mL (≈ 3.73 µM)	2 µg/mL (≈ 3.73 µM)	4 µg/mL (≈ 7.47 µM)
CN(Cc1ccc2cc3c(c(O)c2c1)C(=O)C1=C(O)[C@]2(O)C(=O)C(C(N)=O)=C(O)[C@@H](N(C)C)[C@@H]2C[C@@H]1C3)c1ccccc1	1 µg/mL (≈ 1.71 µM)	8 µg/mL (≈ 13.7 µM)	1 µg/mL (≈ 1.71 µM)	4 µg/mL (≈ 6.85 µM)	4 µg/mL (≈ 6.85 µM)	2 µg/mL (≈ 3.43 µM)	2 µg/mL (≈ 3.43 µM)	> 32 µg/mL	> 32 µg/mL	> 32 µg/mL	> 32 µg/mL	> 32 µg/mL	> 32 µg/mL	> 32 µg/mL
